Reference: publication PMC4241044 (Journal of Clinical Pharmacology, 2014)
Read-outs that look alike come from different tables or passages of the source. Marks after values point to notes of the source that are not given here.

Legend:
[1] = Erythromycin trough plasma concentrations, attainment of steady state; format: in vivo, human; details: erythromycin 500 mg tid, visual inspection
Summary of the method: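 Erythromycin 500 mg tid was given for 6 days in treatment periods 2 and 3. Trough plasma was sampled before the morning erythromycin dose on days 2–6 and on the morning of day 7, then stored frozen. Assay was LC/MS/MS after methanol protein precipitation, on a reverse-phase column at 40 °C. Steady state was judged visually from concentration–time plots.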

[2] = steady-state erythromycin; previous Phase I drug–drug interaction study; cited from earlier work
[3] = previous study, cited from earlier work
[4] = cited from earlier work
[5] = Rivaroxaban urine pharmacokinetics; format: in vivo, human; details: arithmetic mean (SD); for CL renal: human, urine and plasma, oral, CLR, renal clearance
[6] = format: in vivo, human; details: for AUC(0-inf) / Cmax / Vd/F / Tmax / half-life: human, plasma, oral; for Tmax: median (minimum–maximum); for half-life: t½; for increase in AUC∞ / increase in Cmax: compared with normal renal function; for DNAUC∞ (dose-normalized AUC∞) / DNCmax (dose-normalized Cmax): dose-normalized to 10 mg
[7] = Safety and tolerability; format: in vivo, human
Summary of the method: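 Monitoring was continuous and covered bleeding events and other treatment-emergent adverse events, with severity and relation to study drugs. Vital signs, ECG, haematology, clinical chemistry, PT/aPTT and urinalysis were checked, plus regular physical examinations. Subjects were grouped by Cockcroft–Gault CLCR. […] Analysis included all subjects receiving ≥1 study-drug dose.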

[8] = 2.5–10 mg dose range under fasting conditions and 10–20 mg dose range under fed conditions; ref previous Phase I studies; cited from earlier work
[9] = tested on: prothrombin time (PT); assay: Prothrombin time prolongation in plasma; format: in vivo, human
Summary of the method: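 Subjects were grouped by mean of two Cockcroft–Gault CLCR estimates: ≥80 (normal), 50–79 (mild) and 30–49 mL/min (moderate). […] PT blood was drawn at −1 h (baseline) and 0.5–48 h post-dose. […] Log-transformed geometric mean ratios with 90% CI; completers only.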

[10] = target: Factor Xa activity (Homo sapiens, UniProt P00742); assay: Factor Xa inhibition in plasma; format: in vivo
Factor Xa activity, sequence (P00742 235-488 limits assumed): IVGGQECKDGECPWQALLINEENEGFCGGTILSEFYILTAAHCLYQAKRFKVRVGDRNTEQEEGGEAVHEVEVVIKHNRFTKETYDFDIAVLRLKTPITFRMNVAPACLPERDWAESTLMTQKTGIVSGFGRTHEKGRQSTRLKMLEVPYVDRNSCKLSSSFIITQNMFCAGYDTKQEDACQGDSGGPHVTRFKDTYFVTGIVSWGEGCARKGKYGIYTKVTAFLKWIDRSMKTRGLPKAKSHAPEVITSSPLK
Factor Xa activity, sequence (P00742 41-179 partner limits assumed): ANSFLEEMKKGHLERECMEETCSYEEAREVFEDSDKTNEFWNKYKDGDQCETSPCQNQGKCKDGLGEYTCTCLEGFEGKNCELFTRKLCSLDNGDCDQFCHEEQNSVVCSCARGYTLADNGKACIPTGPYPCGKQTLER

[11] = rivaroxaban 5 mg + erythromycin 500 mg tid, mild renal impairment
[12] = rivaroxaban 5 mg + erythromycin 500 mg tid, moderate renal impairment
[13] = rivaroxaban 10 mg + erythromycin 500 mg tid, mild renal impairment
[14] = rivaroxaban 10 mg + erythromycin 500 mg tid, moderate renal impairment
[15] = rivaroxaban 10 mg + erythromycin 500 mg tid, normal renal function
[16] = Mild RI, rivaroxaban 10 mg + erythromycin 500 mg tid
[17] = Moderate RI, rivaroxaban 10 mg + erythromycin 500 mg tid
[18] = 10 mg, geometric mean, Normal RF, rivaroxaban 10 mg
[19] = 10 mg, rivaroxaban 10 mg, mild renal impairment, arithmetic mean (SD)
[20] = rivaroxaban 5 mg + erythromycin 500 mg tid, mild renal impairment, arithmetic mean (SD)
[21] = rivaroxaban 5 mg + erythromycin 500 mg tid, moderate renal impairment, arithmetic mean (SD)
[22] = rivaroxaban 10 mg + erythromycin 500 mg tid, normal renal function, arithmetic mean (SD)
[23] = rivaroxaban 10 mg + erythromycin 500 mg tid, moderate renal impairment, arithmetic mean (SD)
[24] = mild renal impairment, rivaroxaban 10 mg with steady-state erythromycin, rivaroxaban 10 mg alone
[25] = mild renal impairment, rivaroxaban 10 mg
[26] = moderate renal impairment, rivaroxaban 10 mg with steady-state erythromycin, rivaroxaban 10 mg alone
[27] = moderate renal impairment, rivaroxaban 10 mg
[28] = mild renal impairment vs normal renal function, rivaroxaban 10 mg
[29] = moderate renal impairment vs normal renal function, rivaroxaban 10 mg
[30] = normal renal function, rivaroxaban 10 mg + erythromycin vs rivaroxaban alone

Structure (SMILES): CC[C@H]1OC(=O)[C@H](C)[C@@H](O[C@H]2C[C@@](C)(OC)[C@@H](O)[C@H](C)O2)[C@H](C)[C@@H](O[C@@H]2O[C@H](C)C[C@H](N(C)C)[C@H]2O)[C@](C)(O)C[C@@H](C)C(=O)[C@H](C)[C@@H](O)[C@]1(C)O [erythromycin]
- attainment of steady-state plasma concentrations [1]: obtained by the morning of day 5

Structure (SMILES): O=C(NC[C@H]1CN(c2ccc(N3CCOCC3=O)cc2)C(=O)O1)c1ccc(Cl)s1 [Rivaroxaban, rivaroxaban]
- increase in AUC∞ [2]: approximately 34%
- increase in Cmax [2]: approximately 34%
- increase in AUC∞ ([3]; mild renal impairment vs normal renal function): approximately 44%
- increase in AUC∞ ([3]; moderate renal impairment vs normal renal function): ~52%
- dose metabolized via CYP2J2 [4]: 14%
- dose metabolized via CYP3A4/3A5 [4]: approximately 18%
- dose metabolized via CYP-independent hydrolysis [4]: 14%
- drug excreted unchanged by the kidneys [4]: approximately 36%
- fraction of the absorbed dose hepatically metabolized ([4]; via CYP3A4/3A5, CYP2J2 and CYP-independent mechanisms): approximately two-thirds
- fraction of the absorbed dose eliminated as unchanged drug in the urine ([4]; via P-gp-mediated and ABCG2-mediated secretion): third
- CL renal [5, 11]: 15.9 mL/min
- CL renal [5, 12]: 9.25 mL/min
- CL renal [5, 13]: 19.2 mL/min
- CL renal [5, 14]: 13.3 mL/min
- CL renal [5, 15]: 34.3 mL/min
- Ae, cumulative amount excreted into the urine over 48 hours [5, 11]: 1.56 (0.692) mg
- Ae, cumulative amount excreted into the urine over 48 hours [5, 12]: 1.04 (0.531) mg
- Ae, cumulative amount excreted into the urine over 48 hours [5, 13]: 3.29 (0.893) mg
- Ae, cumulative amount excreted into the urine over 48 hours [5, 14]: 2.74 (1.10) mg
- Ae, cumulative amount excreted into the urine over 48 hours [5, 15]: 4.80 (0.851) mg
- Ae, cumulative amount excreted into the urine over 48 hours ([5]; rivaroxaban 10 mg, mild renal impairment): 2.49 (0.697) ^a mg
- Ae, cumulative amount excreted into the urine over 48 hours ([5]; rivaroxaban 10 mg, moderate renal impairment): 1.30 (0.654) mg
- Ae, cumulative amount excreted into the urine over 48 hours ([5]; rivaroxaban 10 mg, normal renal function): 3.51 (0.773) mg
- AUC∞, geometric mean [6, 16]: 3,078.7 ng · h/mL
- Cmax, geometric mean [6, 16]: 277.2 ng/mL
- Cmax, geometric mean [6, 17]: 292.42 ng/mL
- AUC∞, geometric mean ([6]; Moderate RI, rivaroxaban 10 mg + erythromycin 500 mg tid, n = 7): 3,475.5 ^a ng · h/mL
- Cmax, geometric mean ([6]; Normal RF, rivaroxaban 10 mg): 178.17 ng/mL
- AUC(0-inf) ([6]; 10 mg, geometric mean, Mild RI, rivaroxaban 10 mg): 2000 ng·h/mL
- AUC(0-inf) ([6]; 10 mg, geometric mean, Moderate RI, rivaroxaban 10 mg): 2040 ng·h/mL
- AUC(0-inf) [6, 18]: 1750 ng·h/mL
- AUC(0-inf) [6, 19]: 2020 ng·h/mL
- Cmax [6, 18]: 178 ng/mL
- Vd/F [6, 19]: 77.3 L
- Tmax ([6]; 10 mg, rivaroxaban 10 mg, mild renal impairment): 3 h
- Tmax ([6]; 10 mg, rivaroxaban 10 mg, moderate renal impairment): 3 h
- half-life [6, 19]: 9.9 h
- AUC(0-inf) [6, 20]: 1970 ng·h/mL
- AUC(0-inf) [6, 21]: 1980 ng·h/mL
- AUC(0-inf) [6, 22]: 2470 ng·h/mL
- Cmax [6, 23]: 323 ng/mL
- Cmax [6, 22]: 256 ng/mL
- Vd/F [6, 20]: 37.5 L
- Vd/F ([6]; rivaroxaban 10 mg + erythromycin 500 mg tid, mild renal impairment, arithmetic mean (SD)): 46 L
- Vd/F [6, 23]: 40.9 L
- Vd/F [6, 22]: 44.2 L
- Tmax [6, 11]: 3 h
- Tmax [6, 14]: 3 h
- half-life [6, 21]: 10 h
- increase in AUC∞ [6, 24]: approximately 76%
- increase in Cmax [6, 24]: ~56%
- increase in AUC∞ [6, 25]: approximately 15%
- increase in Cmax [6, 25]: ~23%
- increase in AUC∞ [6, 26]: ~99%
- increase in Cmax [6, 26]: ~64%
- increase in AUC∞ [6, 27]: approximately 17%
- increase in Cmax [6, 27]: ~36%
- DNAUC∞ (dose-normalized AUC∞) [6, 20]: 3,935 (1,671) ng · h/mL
- DNCmax (dose-normalized Cmax) [6, 20]: 358 (109) ng/mL
- DNAUC∞ (dose-normalized AUC∞) [6, 21]: 3,961 (1,020) ng · h/mL
- DNCmax (dose-normalized Cmax) [6, 21]: 329 (104) ng/mL
- subjects reporting bleeding events ([7]; 1 NRF, 3 moderate RI, all mild in intensity, of 29 enrolled): Four
- tolerability ([7]; single dose 5 mg or 10 mg, regardless of renal function and erythromycin co-administration): well tolerated
- dose proportionality (based on AUC) [8]: dose-proportional
- Prothrombin time AUC0–48h, geometric mean [9, 16]: 118.7
- Prothrombin time Emax, geometric mean [9, 16]: 9.85
- Prothrombin time AUC0–48h, geometric mean [9, 17]: 115.1
- Prothrombin time Emax, geometric mean [9, 17]: 10.02
- Prothrombin time AUC0–48h, geometric mean ([9]; Normal RF, rivaroxaban 10 mg): 67.82
- Prothrombin time Emax, geometric mean ([9]; Normal RF, rivaroxaban 10 mg): 8.24
- increase in PT Emax [9, 28]: ~5%
- change in PT AUC0–48h [9, 29]: did not seem to change significantly
- change in PT Emax [9, 29]: did not seem to change significantly
- increase in PT AUC0–48h [9, 30]: approximately 22%
- increase in PT Emax [9, 30]: ~10%
- Factor Xa inhibition AUC0–48h, geometric mean [10, 17]: 842.3
- Factor Xa inhibition Emax, geometric mean [10, 17]: 53.61
- Factor Xa inhibition AUC0–48h, geometric mean ([10]; Normal RF, rivaroxaban 10 mg): 593.43
- Factor Xa inhibition Emax, geometric mean ([10]; Normal RF, rivaroxaban 10 mg): 39.38
- increase in Factor Xa inhibition AUC0–48h [10, 28]: approximately 16%
- increase in Factor Xa inhibition Emax [10, 28]: ~17%
- increase in Factor Xa inhibition AUC0–48h [10, 29]: approximately 3%
- increase in Factor Xa inhibition Emax [10, 29]: ~17%
- Factor Xa inhibition AUC0–48h lower by [10, 30]: approximately 8%
- increase in Factor Xa inhibition Emax [10, 30]: approximately 18%
